Measured values: ChEMBL document CHEMBL1255276, “Reliability of the WIDERYST susceptibility testing system for detection of in vitro antifungal resistance in yeasts” (2008)
In brackets after ≈: the same amount, converted by molar mass.

What was measured:
Format in all cases: functional
Candida parapsilosis [1] = test: Antifungal activity against Candida parapsilosis ATCC 22019 by WIDERYST method; settings: Lodderomyces parapsilosis
Method in brief: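 Commercial 96-well panels with lyophilized drugs, the strain serving as a quality control. Ranges: FLC and 5FC 128–0.06 µg/ml; AMB, ITC, VRC and KTC 8–0.004 µg/ml. Inoculum 1 x 10^5 to 5 x 10^5 CFU/ml, 35°C, 24 h, no CO2, plus 24 h if no growth. Video-image read; MIC is 90% (AMB) or 50% (others) growth reduction versus the positive control.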

Pichia kudriavzevii [2] = test: Antifungal activity against Candida krusei ATCC 6258 by AFST-EUCAST method
Method in brief: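 AFST-EUCAST microdilution standard for fermentative yeasts (document 7.1). The medium was RPMI 1640 with 2% glucose in flat-bottomed plates, and the inoculum was 10^5 CFU/ml. Endpoints were read spectrophotometrically at 24 and 48 h. The MIC was the lowest concentration giving ≥90% growth reduction versus the drug-free control for AMB, or a 50% OD reduction for 5FC and azoles. Run as a quality-control strain in each set.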

Candida parapsilosis [3] = test: Antifungal activity against Candida parapsilosis ATCC 22019 by CLSI M27-A2 microdilution method; settings: Lodderomyces parapsilosis
Candida parapsilosis [4] = test: Antifungal activity against Candida parapsilosis ATCC 22019 by AFST-EUCAST method; settings: Lodderomyces parapsilosis
Method in brief: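 Microdilution per AFST-EUCAST 7.1, with the strain run as a quality control in each set. RPMI 1640 plus 2% glucose, inoculum 10^5 CFU/ml, flat-bottomed plates. Read spectrophotometrically at 24 and 48 h. MIC endpoint is the lowest concentration giving ≥90% growth reduction versus the drug-free control for AMB, and 50% OD reduction for 5FC and azoles.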

Pichia kudriavzevii [5] = test: Antifungal activity against Candida krusei ATCC 6258 by WIDERYST method
Pichia kudriavzevii [6] = test: Antifungal activity against Candida krusei ATCC 6258 by CLSI M27-A2 microdilution method

Molecule `C[C@@H]1[C@H](O)[C@@H](C)/C=C/C=C/C=C/C=C/C=C/C=C/C=C/[C@H](O[C@@H]2O[C@H](C)[C@@H](O)[C@H](N)[C@@H]2O)C[C@@H]2O[C@](O)(C[C@@H](O)C[C@@H](O)[C@H](O)CC[C@@H](O)C[C@@H](O)CC(=O)O[C@H]1C)C[C@H](O)[C@H]2C(=O)O` [AMPHOTERICIN B] has an MIC (Candida parapsilosis [1]) of 0.06 µg/mL (≈ 0.0649 µM), an MIC (Pichia kudriavzevii [2]) of 0.12 µg/mL (≈ 0.13 µM) and an MIC (Candida parapsilosis [3]) of 0.25 µg/mL (≈ 0.271 µM). For the same molecule, the MIC (Candida parapsilosis [4]) was 0.12 µg/mL (≈ 0.13 µM), the MIC (Pichia kudriavzevii [5]) was 0.12 µg/mL (≈ 0.13 µM) and the MIC (Pichia kudriavzevii [6]) was 0.5 µg/mL (≈ 0.541 µM).

Work on `OC(Cn1cncn1)(Cn1cncn1)c1ccc(F)cc1F` [FLUCONAZOLE] yielded an MIC (Candida parapsilosis [1]) of 0.5 µg/mL (≈ 1.63 µM), an MIC (Pichia kudriavzevii [2]) of 8 µg/mL (≈ 26.1 µM) and an MIC (Candida parapsilosis [3]) of 1 µg/mL (≈ 3.27 µM). For the same molecule, the MIC (Candida parapsilosis [4]) was 1 µg/mL (≈ 3.27 µM), the MIC (Pichia kudriavzevii [5]) was 8 µg/mL (≈ 26.1 µM) and the MIC (Pichia kudriavzevii [6]) was 16 µg/mL (≈ 52.2 µM).

`CC(=O)N1CCN(c2ccc(OCC3COC(Cn4ccnc4)(c4ccc(Cl)cc4Cl)O3)cc2)CC1` (stereo unspecified) [KETOCONAZOLE] showed an MIC (Candida parapsilosis [1]) of 0.01 µg/mL (≈ 0.0188 µM), an MIC (Pichia kudriavzevii [2]) of 0.06 µg/mL (≈ 0.113 µM) and an MIC (Candida parapsilosis [3]) of 0.03 µg/mL (≈ 0.0565 µM). The MIC (Candida parapsilosis [4]) was 0.01 µg/mL (≈ 0.0188 µM), the MIC (Pichia kudriavzevii [5]) was 0.12 µg/mL (≈ 0.226 µM) and the MIC (Pichia kudriavzevii [6]) was 0.12 µg/mL (≈ 0.226 µM).

`CCC(C)n1ncn(-c2ccc(N3CCN(c4ccc(OCC5COC(Cn6cncn6)(c6ccc(Cl)cc6Cl)O5)cc4)CC3)cc2)c1=O` (stereo unspecified) [ITRACONAZOLE] showed an MIC (Candida parapsilosis [1]) of 0.03 µg/mL (≈ 0.0425 µM), an MIC (Pichia kudriavzevii [2]) of 0.06 µg/mL (≈ 0.085 µM) and an MIC (Candida parapsilosis [3]) of 0.12 µg/mL (≈ 0.17 µM). The MIC (Candida parapsilosis [4]) was 0.03 µg/mL (≈ 0.0425 µM), the MIC (Pichia kudriavzevii [5]) was 0.06 µg/mL (≈ 0.085 µM) and the MIC (Pichia kudriavzevii [6]) was 0.12 µg/mL (≈ 0.17 µM).

Work on `C[C@@H](c1ncncc1F)[C@](O)(Cn1cncn1)c1ccc(F)cc1F` [VORICONAZOLE] yielded an MIC (Candida parapsilosis [1]) of 0.01 µg/mL (≈ 0.0286 µM), an MIC (Pichia kudriavzevii [2]) of 0.06 µg/mL (≈ 0.172 µM) and an MIC (Candida parapsilosis [3]) of 0.03 µg/mL (≈ 0.0859 µM). For the same molecule, the MIC (Candida parapsilosis [4]) was 0.03 µg/mL (≈ 0.0859 µM), the MIC (Pichia kudriavzevii [5]) was 0.06 µg/mL (≈ 0.172 µM) and the MIC (Pichia kudriavzevii [6]) was 0.06 µg/mL (≈ 0.172 µM).

With `Nc1nc(=O)[nH]cc1F` [FLUCYTOSINE] the MIC (Candida parapsilosis [1]) was 0.06 µg/mL (≈ 0.465 µM), the MIC (Pichia kudriavzevii [2]) was 1 µg/mL (≈ 7.75 µM) and the MIC (Candida parapsilosis [3]) was 0.12 µg/mL (≈ 0.93 µM). The MIC (Candida parapsilosis [4]) was 0.12 µg/mL (≈ 0.93 µM), the MIC (Pichia kudriavzevii [5]) was 2 µg/mL (≈ 15.5 µM) and the MIC (Pichia kudriavzevii [6]) was 4 µg/mL (≈ 31 µM).
